Measurements from ChEMBL document CHEMBL5352503, “Nonpeptidic Oxazole-Based Prolyl Oligopeptidase Ligands with Disease-Modifying Effects on α-Synuclein Mouse Models of Parkinson's Disease” (J Med Chem, 2023).
The source made the active and inactive calls. The rule behind the calls is not given here.

How the values were obtained:
HEK293 [1] = assay: Induction of autophagy in PREP knockout HEK293 cells assessed as LC3B-II expression level at 10 uM incubated for 24 hrs by Western blot analysis; assay type: functional, cell-based; settings: Homo sapiens
In short: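 HEK-293 PREP-KO cells, grown with 20% FBS, plated 500,000/well and attached overnight. Treated at 10 μM for 4 or 24 h (0.1% DMSO vehicle), then lysed in RIPA. LC3BII measured by Western blot, 30 μg protein loaded, band OD normalized to β-actin or vinculin.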

Mus musculus [2] = assay: (§1) Neuroprotective activity against AAV2-CBA-GFP injected C57BL/6JRccHsd mouse model of Parkinson's disease assessed as change in tyrosine hydroxylase positive dopaminergic neuron immunoreactivity in substantia nigra pars compacta at 10 mg/kg/day, ip administered for 2 weeks by optical density based analysis; assay type: functional, organism-based
HEK293 [3] = assay: Activation of PP2A in HEK293 cells assessed as increase in LC3B-II level at 10 uM incubated for 4 hrs by immunoblot analysis; assay type: cell-based; settings: Homo sapiens, filed as activator
In short: (§2)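 HEK-293 cells seeded 500,000/well, attached overnight, then exposed to compound (0.1% DMSO vehicle) for 4 or 24 h. Lysed in RIPA. Western blot with 30 μg protein on 4–20% gels, PVDF transfer, skim-milk block, primary antibody overnight at +4 °C. Detection by chemiluminescence, band OD normalized to β-actin or vinculin. pPP2Ac is the Tyr307-phosphorylated form.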

[4] = molecular target: Dipeptidyl peptidase 9 (Homo sapiens) (UniProt Q86TI2); assay: Inhibition of human DPP9 expressed in Sf9 insect cells using Ala-Pro-para-nitroanilide as substrate at 1 to 10 uM preincubated for 15 mins followed by substrate addition and measured for 10 mins; settings: dose 1-10 µM, time 25.0 min
In short: (§3)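 Ala-Pro-pNA substrate at 25 μM for DPP4 (purified from human seminal plasma) or 150 μM for DPP9 (Sf9-expressed). Buffer pH 7.4: 0.05 M HEPES-NaOH, 0.1% Tween-20, 0.1 mg/mL BSA, 150 mM NaCl. Compound at 1 and 10 μM final, preincubated 15 min at 37 °C. pNA release read kinetically at 405 nm for at least 10 min.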

[5] = molecular target: Alpha-synuclein (Homo sapiens) (UniProt P37840); assay: Inhibition of alpha-synuclein (unknown origin) dimerization transfected in mouse Neuro2a cells at 10 uM incubated for 4 hrs by Protein-fragment complementation assay; assay type: cell-based
Neuron = assay: Cytotoxicity against mouse primary neurons cells assessed as cell viability at 1 to 100 uM incubated for 48 hrs by MTT assay; assay type: toxicity, cell-based; settings: dose 1-100 µM
HEK293 [6] = assay: Activation of PP2A in HEK293 cells by measuring decrease in ratio between Tyr307 phosphorylated inactive PP2Ac to total PP2Ac at 1 uM incubated for 4 hrs by Western blot analysis; assay type: cell-based; settings: Homo sapiens, filed as activator; in short: as §2
HEK293 [7] = assay: Activation of PP2A in HEK293 cells assessed as increase in total PP2Ac level at 0.01 to 50 uM incubated for 4 hrs by Western blot analysis; assay type: cell-based; settings: Homo sapiens, filed as activator, dose 0.01-50 µM; in short: as §2
HEK293 [8] = assay: Cytotoxicity against HEK293 cells assessed as cell viability at 1 to 100 uM incubated for 24 hrs by MTT assay; assay type: toxicity, cell-based; settings: human, hek293, 24 h, dose 1-100 µM
HEK293 [9] = assay: Activation of PP2A in HEK293 cells assessed as increase in total PP2Ac level at 10 uM incubated for 24 hrs by immunoblot analysis; assay type: cell-based; settings: Homo sapiens, filed as activator; in short: as §2
Mus musculus [10] = assay: Anti-parkinson activity in AAV2-CBA-alpha-synuclein virus vector injected Parkinson's disease C57BL/6JRccHsd mouse model assessed as motor deficit by measuring decrease in use of ipsilateral forepaw usage at 10 mg/kg/day, ip administered for 2 to 4 weeks of treatment by cylinder test; assay type: functional, organism-based; settings: time 2-4 weeks
In short: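 Male C57BL/6JRCcHsd mice, 10–11 weeks old, got a unilateral AAV2-CBA-αSyn injection above the SNpc. Dosing started 4 weeks later at 10 mg/kg/day i.p. by Alzet minipump. Ipsilateral forepaw use was scored by cylinder test at 6 and 8 weeks post-injection, against vehicle-treated αSyn-injected and AAV-GFP control mice. Two-way ANOVA with Dunnett's comparisons was used.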

Mus musculus [11] = assay: (§4) Neuroprotective activity against AAV2-CBA-GFP injected C57BL/6JRccHsd mouse model of Parkinson's disease assessed as change in tyrosine hydroxylase positive cell count in substantia nigra pars compacta at 10 mg/kg/day, ip administered for 2 weeks by optical density based analysis; assay type: functional, organism-based
[12] = molecular target: Dipeptidyl peptidase 4 (Homo sapiens) (UniProt P27487); assay: Inhibition of human DPP4 using Ala-Pro-para-nitroanilide as substrate at 1 to 10 uM preincubated for 15 mins followed by substrate addition and measured for 10 mins; settings: dose 1-10 µM, time 25.0 min; in short: as §3
HEK293 [13] = assay: Activation of PP2A in HEK293 cells assessed as decrease in phosphorylated PP2Ac level at 10 uM incubated for 24 hrs by immunoblot analysis; assay type: cell-based; settings: Homo sapiens; in short: as §2
SH-SY5Y = assay: Cytotoxicity against human SH-SY5Y cells assessed as cell viability at 1 to 100 uM incubated for 24 hrs by MTT assay; assay type: toxicity, cell-based; settings: dose 1-100 µM
Mus musculus [14] = assay: Upregulation of total PP2Ac level in C57BL/6JRccHsd mouse brain at 10 mg/kg, ip measured after 45 mins by Western blot analysis; assay type: functional, organism-based
In short: (§5)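 Mice given 10 mg/kg i.p. in 5% Tween-20 in 0.9% NaCl, with vehicle-injected controls. Brains collected 45 min after injection. Homogenates analysed by Western blot for pPP2A, PP2A and LC3BII, with OD normalized to β-actin or vinculin.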

[15] = molecular target: Prolyl endopeptidase FAP (Homo sapiens) (UniProt Q12884); assay: Inhibition of human FAP expressed in Sf9 insect cells using […] at 1 to 10 uM preincubated for 15 mins followed by substrate addition and measured for 10 mins; settings: dose 1-10 µM, time 25.0 min
In short: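 Z-Gly-Pro-AMC at 50 μM, pH 8, in 0.05 M Tris-HCl with 0.1% glycerol, 1 mg/mL BSA and 140 mM NaCl. Enzyme preincubated with compound 15 min at 37 °C. AMC release read kinetically at ex 380/em 465 nm for at least 10 min at 37 °C.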

[16] = Permeability of the compound across blood brain barrier in C57BL/6JRccHsd mouse at 1.11 uM, ip measured at 30 mins by LC-MS analysis; assay type: ADME, organism-based; settings: 0.5 h
In short: (§6)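 Male C57BL/6JRCcHsd mice, 10 weeks old, dosed 10 mg/kg i.p. in 5% Tween-20 in 0.9% NaCl. Brains collected at 15, 30, 45, 60, 120 and 180 min. Brain compound concentration measured by LC-MS, and AUC0–180 min calculated.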

[17] = molecular target: Alpha-synuclein (Homo sapiens) (UniProt P37840); assay: Inhibition of alpha-synuclein (unknown origin) dimerization transfected in PREP knockout HEK293 cells at 10 uM incubated for 4 hrs by luminescence based multimode plate reader method; assay type: cell-based
In short: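 Split Gaussia luciferase protein-fragment complementation in HEK-293 PREP-KO cells, run like the N2A protocol. Cells transfected with αSyn-Gluc1 and αSyn-Gluc2; 48 h later treated 4 h at 10 μM. Luminescence read after injecting native coelenterazine.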

HEK293 [18] = assay: Induction of autophagic flux in HEK293 cells expressing GFP-LC3B-RFP at 10 uM incubated for 24 hrs by Hoechst staining based assay; assay type: functional, cell-based; settings: Homo sapiens
HEK293 [19] = assay: Activation of PP2A in HEK293 cells assessed as increase in LC3B-II level at 10 uM incubated for 24 hrs by immunoblot analysis; assay type: cell-based; settings: Homo sapiens, filed as activator; in short: as §2
Mus musculus [20] = assay: Downregulation of alpha-syn oligomer expression in C57BL/6JRccHsd mouse striatum injected with AAV2-CBA-alpha-synuclein virus at 10 mg/kg/day, ip administered for 2 weeks by optical density based analysis; assay type: functional, organism-based
In short: (§7)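 Unilateral AAV2-CBA-αSyn was injected above the SNpc of male C57BL/6JRCcHsd mice. Dosing at 10 mg/kg/day i.p. by Alzet minipump began 4 weeks after injection. Brain sections were immunostained for oligomer-specific αSyn and optical density was measured in striatum and SNpc, with n = 7–9/group, reported as mean ± SEM.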

Mus musculus [21] = assay: as §4, with “AAV2-CBA-alpha-synuclein virus vector” for “AAV2-CBA-GFP”; assay type: functional, organism-based
[22] = Activation of PP2A in HEK293 cells by measuring decrease in ratio between Tyr307 phosphorylated inactive PP2Ac to total PP2Ac incubated for 4 hrs by Western blot analysis; assay type: cell-based; settings: Homo sapiens, HEK293, 4 h; in short: as §2
Mus musculus [23] = assay: as §1, with “AAV2-CBA-alpha-synuclein virus vector” for “AAV2-CBA-GFP”, “striatum” for “substantia nigra pars compacta”; assay type: functional, organism-based
[24] = Drug elimination in C57BL/6JRccHsd mouse brain at 10 mg/kg, ip measured at 180 mins by LC-MS analysis; assay type: ADME, organism-based; settings: in vivo, 3 h; in short: as §6
[25] = molecular target: Dipeptidyl peptidase 2 (Homo sapiens) (UniProt Q9UHL4); assay: Inhibition of recombinant human DPP2 using Lys-Ala-pNA as substrate at 1 to 10 uM preincubated for 15 mins followed by substrate addition and measured for 10 mins; settings: dose 1-10 µM, time 25.0 min
In short: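 Recombinant human DPP2 with 1 mM Lys-Ala-pNA, pH 5.5, in 100 mM NaAc, 10 mM EDTA and 14 μg/mL aprotinin. Compound at 1 and 10 μM, preincubated 15 min at 37 °C. pNA release read kinetically at 405 nm for at least 10 min at 37 °C.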

Mus musculus [26] = assay: Upregulation of LC3B-II level in C57BL/6JRccHsd mouse brain at 10 mg/kg, ip measured after 45 mins by Western blot analysis; assay type: functional, organism-based; in short: as §5
[27] = In vivo inhibition of PREP in C57BL/6JRccHsd mouse liver at 10 mg/kg, ip measured for 3 hrs by LC-MS analysis relative to control; assay type: functional
HEK293 [28] = assay: Activation of PP2A in HEK293 cells assessed as decrease in inactive phosphorylated PP2Ac level at 1 uM incubated for 4 hrs by Western blot analysis; assay type: cell-based; settings: Homo sapiens, filed as activator; in short: as §2
[29] = Permeability of the compound across blood brain barrier in C57BL/6JRccHsd mouse at 1.86 uM, ip measured at 15 mins by LC-MS analysis; assay type: ADME, organism-based; settings: 0.25 h; in short: as §6
Mus musculus [30] = assay: as §1, with “AAV2-CBA-alpha-synuclein virus vector” for “AAV2-CBA-GFP”; assay type: functional, organism-based
HEK293 [31] = assay: Activation of PP2A in HEK293 cells assessed as decrease in phosphorylated PP2Ac level at 10 uM incubated for 4 hrs by immunoblot analysis; assay type: cell-based; settings: Homo sapiens, filed as activator; in short: as §2
Mus musculus [32] = assay: Neuroprotective activity against AAV2-CBA-GFP injected C57BL/6JRccHsd mouse model of Parkinson's disease assessed as change in tyrosine hydroxylase positive dopaminergic neuron immunoreactivity in striatum at 10 mg/kg/day, ip administered for 2 weeks by optical density based analysis; assay type: functional, organism-based
HEK293 [33] = assay: Activation of PP2A in HEK293 cells assessed as increase in LC3B-II level at 0.1 to 10 uM incubated for 4 hrs by Western blot analysis; assay type: cell-based; settings: Homo sapiens, filed as activator, dose 0.1-10 µM; in short: as §2
HEK293 [34] = assay: Activation of PP2A in HEK293 cells assessed as increase in total PP2Ac level at 10 uM incubated for 4 hrs by immunoblot analysis; assay type: cell-based; settings: Homo sapiens, filed as activator; in short: as §2
Mus musculus [35] = assay: Downregulation of alpha-syn oligomer in C57BL/6JRccHsd mouse substantia nigra pars compacta injected with AAV2-CBA-alpha-synuclein virus at 10 mg/kg/day, ip administered for 2 weeks by optical density based analysis; assay type: functional, organism-based; in short: as §7
[36] = molecular target: Alpha-synuclein (Homo sapiens) (UniProt P37840); assay: Inhibition of alpha-synuclein (unknown origin) dimerization transfected in HEK293 cells at 10 uM incubated for 4 hrs by luminescence based multimode plate reader method; assay type: cell-based

Sequence of Prolyl endopeptidase FAP (Homo sapiens) (Q12884 whole entry): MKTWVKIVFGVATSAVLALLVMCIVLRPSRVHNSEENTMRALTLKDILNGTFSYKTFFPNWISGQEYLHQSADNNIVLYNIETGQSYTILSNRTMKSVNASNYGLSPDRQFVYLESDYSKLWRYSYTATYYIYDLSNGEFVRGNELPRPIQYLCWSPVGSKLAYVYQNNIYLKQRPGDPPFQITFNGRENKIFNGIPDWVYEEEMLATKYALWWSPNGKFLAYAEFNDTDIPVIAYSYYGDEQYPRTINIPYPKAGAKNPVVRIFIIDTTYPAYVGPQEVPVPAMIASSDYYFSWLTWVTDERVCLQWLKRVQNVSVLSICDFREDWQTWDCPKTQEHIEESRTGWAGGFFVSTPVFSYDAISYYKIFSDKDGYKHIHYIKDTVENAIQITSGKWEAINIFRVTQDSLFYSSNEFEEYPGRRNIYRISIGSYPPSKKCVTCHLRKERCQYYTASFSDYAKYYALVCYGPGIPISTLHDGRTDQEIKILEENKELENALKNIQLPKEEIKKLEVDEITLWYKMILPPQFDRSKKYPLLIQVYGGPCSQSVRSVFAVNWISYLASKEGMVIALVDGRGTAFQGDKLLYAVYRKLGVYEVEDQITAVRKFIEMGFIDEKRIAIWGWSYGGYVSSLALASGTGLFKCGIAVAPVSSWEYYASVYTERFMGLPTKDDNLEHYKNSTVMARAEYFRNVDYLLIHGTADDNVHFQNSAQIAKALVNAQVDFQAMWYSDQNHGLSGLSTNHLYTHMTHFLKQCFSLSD
Sequence of Dipeptidyl peptidase 9 (Homo sapiens) (Q86TI2 2-863 limits assumed): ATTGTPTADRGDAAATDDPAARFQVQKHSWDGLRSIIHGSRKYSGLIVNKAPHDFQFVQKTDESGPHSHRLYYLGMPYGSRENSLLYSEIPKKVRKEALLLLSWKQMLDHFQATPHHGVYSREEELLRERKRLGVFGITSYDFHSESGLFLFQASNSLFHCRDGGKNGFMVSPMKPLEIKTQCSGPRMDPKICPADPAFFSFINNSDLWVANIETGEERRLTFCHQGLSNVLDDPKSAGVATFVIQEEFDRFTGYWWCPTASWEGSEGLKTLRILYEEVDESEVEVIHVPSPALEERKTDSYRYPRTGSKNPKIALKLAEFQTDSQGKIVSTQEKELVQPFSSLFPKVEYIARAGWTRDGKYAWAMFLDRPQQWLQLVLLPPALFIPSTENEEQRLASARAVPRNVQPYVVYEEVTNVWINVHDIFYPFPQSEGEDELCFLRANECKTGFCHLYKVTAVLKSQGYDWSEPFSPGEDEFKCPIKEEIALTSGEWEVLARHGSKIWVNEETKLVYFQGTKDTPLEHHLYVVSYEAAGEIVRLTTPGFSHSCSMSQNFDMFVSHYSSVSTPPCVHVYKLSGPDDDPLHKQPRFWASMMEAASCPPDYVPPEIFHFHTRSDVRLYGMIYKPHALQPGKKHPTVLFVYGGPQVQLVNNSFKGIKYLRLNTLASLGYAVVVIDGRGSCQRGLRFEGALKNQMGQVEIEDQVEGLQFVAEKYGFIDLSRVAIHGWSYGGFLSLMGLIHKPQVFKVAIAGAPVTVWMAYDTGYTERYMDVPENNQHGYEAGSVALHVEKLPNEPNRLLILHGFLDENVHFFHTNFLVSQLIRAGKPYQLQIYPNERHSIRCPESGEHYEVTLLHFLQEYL
Sequence of Dipeptidyl peptidase 4 (Homo sapiens) (P27487 whole entry, looked up): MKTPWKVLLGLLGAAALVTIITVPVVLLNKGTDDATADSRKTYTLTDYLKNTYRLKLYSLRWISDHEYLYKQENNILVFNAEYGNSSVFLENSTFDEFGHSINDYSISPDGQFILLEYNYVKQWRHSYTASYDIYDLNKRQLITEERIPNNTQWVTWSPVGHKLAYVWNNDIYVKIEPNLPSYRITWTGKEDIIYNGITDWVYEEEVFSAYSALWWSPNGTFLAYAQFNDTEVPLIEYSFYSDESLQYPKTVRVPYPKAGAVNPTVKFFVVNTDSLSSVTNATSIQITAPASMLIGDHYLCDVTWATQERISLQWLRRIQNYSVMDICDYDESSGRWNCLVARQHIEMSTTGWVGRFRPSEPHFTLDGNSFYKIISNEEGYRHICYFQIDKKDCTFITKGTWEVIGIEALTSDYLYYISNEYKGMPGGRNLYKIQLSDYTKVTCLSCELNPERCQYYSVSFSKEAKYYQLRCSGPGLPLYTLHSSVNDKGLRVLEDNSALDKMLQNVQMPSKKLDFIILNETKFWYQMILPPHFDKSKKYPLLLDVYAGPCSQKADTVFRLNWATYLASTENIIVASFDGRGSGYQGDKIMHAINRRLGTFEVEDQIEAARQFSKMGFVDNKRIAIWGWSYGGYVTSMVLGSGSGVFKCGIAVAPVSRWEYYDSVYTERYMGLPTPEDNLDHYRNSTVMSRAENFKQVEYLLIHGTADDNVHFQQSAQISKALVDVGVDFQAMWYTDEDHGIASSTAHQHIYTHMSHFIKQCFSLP

## Cc1nc(CCCc2ccccc2)oc1N1CCC[C@H]1C#N
HEK293 [1]
  Activity: inactive
Mus musculus [2]
  Activity: inactive
HEK293 [3]
  Activity: Active
[4]
  inhibition: inactive
[5]
  inhibition: Active
Neuron
  Activity: Non-Toxic
HEK293 [6]
  Activity: Active
HEK293 [7]
  Activity: Active
HEK293 [8]
  Activity: Non-Toxic
HEK293 [9]
  Activity: Active
Mus musculus [10]
  Activity: Active
Mus musculus [11]
  Activity: inactive
[12]
  inhibition: inactive
HEK293 [13]
  Activity: inactive
SH-SY5Y
  Activity: Non-Toxic
Mus musculus [14]
  Activity: Active
[15]
  inhibition: inactive
[16]
  pBBB: Permeable
[17]
  inhibition: inactive
HEK293 [18]
  Activity: Active
HEK293 [19]
  Activity: Active
Mus musculus [20]
  Activity: Active
Mus musculus [21]
  Activity: inactive
[22]
  EC50: 275 nM
Mus musculus [23]
  Activity: inactive
[24]
  Drug excretion: Not Active
[25]
  inhibition: inactive
Mus musculus [26]
  Activity: Active
[27]
  inhibition in vivo at 10 mg/kg: ~25%
HEK293 [28]
  Activity: Active
[29]
  pBBB: Permeable
Mus musculus [30]
  Activity: inactive
HEK293 [31]
  Activity: Active
Mus musculus [32]
  Activity: inactive
HEK293 [33]
  Activity: Active
HEK293 [34]
  Activity: Active
Mus musculus [35]
  Activity: inactive
[36]
  inhibition: Active
